Data set [1] has as its system Staphylococcus aureus. The experiment in a line: Antibacterial activity against Staphylococcus aureus harbouring GyrA D83N mutant by CLSI method. The class given is functional.
Data set [2] has as its system Staphylococcus aureus. The experiment in a line: Antibacterial activity against cystic fibrosis isolate Staphylococcus aureus by CLSI method. The class given is functional.
The subject of data set [3] is Staphylococcus aureus. Briefly: Antibacterial activity against Staphylococcus aureus ATCC 29213 by CLSI method. The data set is classed as functional.
Data set [4] concerns Staphylococcus aureus. Briefly: Antibacterial activity against methicillin-resistant Staphylococcus aureus USA300 by CLSI method. The data set is classed as functional.
In data set [5] the test system is Staphylococcus aureus. The experiment in a line: Antibacterial activity against Staphylococcus aureus 3527 by CLSI method. The class given is functional.
A short description of data set [6]: Cytotoxicity activity against human K562 cells assessed as inhibition of cellular growth. The class given is toxicity, cell-based. In outline:
(§1)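 Human K562 leukemia cells were tested alongside K/VP.5, an etoposide-resistant clonal subline derived from them that has reduced levels of human topoisomerase IIα. Cell growth inhibition was expressed as an IC50.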

The test system of data set [7] is Staphylococcus aureus. Briefly: Selectivity ratio of IC50 for inhibition of Staphylococcus aureus DNA topoisomerase 4 decatenation activity to IC50 for inhibition of Staphylococcus aureus DNA gyrase supercoiling activity.
Data set [8] has as its system Neisseria gonorrhoeae. The experiment in a line: Antimicrobial activity against wild type Neisseria gonorrhoeae O strain incubated for 20 to 24 hrs by CLSI protocol based broth microdilution method. The data set is classed as functional. As to conditions: time 20-24 hrs.
In data set [9] the test system is Neisseria gonorrhoeae. Briefly: Antimicrobial activity against Neisseria gonorrhoeae K strain harbouring type 2 topoisomerase GyrA S91F, D95N and ParC S87R, S88P mutant incubated for 20 to 24 hrs by CLSI protocol based broth microdilution method. Particulars: time 20-24 hrs. The data set is classed as functional.
Data set [10] has as its system Neisseria gonorrhoeae. Briefly: Antimicrobial activity against Neisseria gonorrhoeae G strain harbouring type 2 topoisomerase GyrA S91F and ParE G410V mutant incubated for 20 to 24 hrs by CLSI protocol based broth microdilution method. The data set is classed as functional. As to conditions: time 20-24 hrs.
For data set [11], the system named is Neisseria gonorrhoeae. Briefly: Antimicrobial activity against wild type Neisseria gonorrhoeae F strain incubated for 20 to 24 hrs by CLSI protocol based broth microdilution method. The data set is classed as functional. As to conditions: time 20-24 hrs.
Data set [12] has as its system Neisseria gonorrhoeae. Briefly: Antimicrobial activity against wild type Neisseria gonorrhoeae P strain incubated for 20 to 24 hrs by CLSI protocol based broth microdilution method. The data set is classed as functional. As to conditions: time 20-24 hrs.
Data set [13] can be described thus: Metabolic stability in mouse liver microsomes assessed as half life. The class given is ADME, Microsome.
In a further data set the target is Topoisomerase IV (Staphylococcus aureus, UniProt P0C1S7+P0C1U9). The experiment in a line: Inhibition of Staphylococcus aureus DNA topoisomerase 4 decatenation activity using kDNA as substrate incubated for 10 to 20 min by ethidium bromide/bromophenol blue staining based agarose gel electrophoresis analysis. The data set is classed as protein-complex assay.
The subject of data set [14] is Neisseria gonorrhoeae. The experiment in a line: Antimicrobial activity against wild type Neisseria gonorrhoeae Y strain harbouring type 2 topoisomerase GyrA S91F, D95G and ParC S87R mutant incubated for 20 to 24 hrs by CLSI protocol based broth microdilution method. The data set is classed as functional. Particulars: time 20-24 hrs.
Data set [15] is described as follows: Cytotoxicity activity against human K/VP.5 cells assessed as inhibition of cellular growth. The class given is toxicity, cell-based. Summed up: as §1
Data set [16] addresses Voltage-gated inwardly rectifying potassium channel KCNH2 (Homo sapiens, UniProt Q12809). The experiment in a line: Inhibition of hERG cardiac ion channel. The data set is classed as toxicity. In outline: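 hERG channel inhibition was run by a contract lab. […] Determinations were made in duplicate or triplicate (n = 2 or 3).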
For another data set, the target named is DNA gyrase (Staphylococcus aureus, UniProt P0A0K8+P20831). Briefly: Inhibition of Staphylococcus aureus DNA gyrase supercoiling activity incubated for 25 min by ethidium bromide/bromophenol blue staining based agarose gel electrophoresis analysis. The data set is classed as protein-complex assay.
Data set [17] deals with Neisseria gonorrhoeae. The experiment in a line: Antimicrobial activity against wild type Neisseria gonorrhoeae V strain harbouring type 2 topoisomerase GyrA S91F, D95G and ParC S87R mutant incubated for 20 to 24 hrs by CLSI protocol based broth microdilution method. The data set is classed as functional. As to conditions: time 20-24 hrs.
The subject of data set [18] is Neisseria gonorrhoeae. Briefly: Antimicrobial activity against wild type Neisseria gonorrhoeae ATCC 49226 incubated for 20 to 24 hrs by CLSI protocol based broth microdilution method. The class given is functional. Particulars: time 20-24 hrs.

Values after ≈ are worked out from the molar mass of the structure shown.

Consider `O=c1ccc2ncc(=O)n3c2n1CC3CN1CCC(NCc2cc3c(cn2)OCCC3)CC1` (racemic), for which the minimal inhibitory concentration (MIC) in the data set on Staphylococcus aureus [1] is 8 µg/mL (≈ 17.8 µM); against Staphylococcus aureus [2] it was 0.25 µg/mL (≈ 0.557 µM); in the data set on Staphylococcus aureus [3], 0.25 µg/mL (≈ 0.557 µM); in the data set with Staphylococcus aureus [4], 0.25 µg/mL (≈ 0.557 µM); with Staphylococcus aureus [5], 0.25 µg/mL (≈ 0.557 µM).
With `O=c1ccc2ncc(F)c3c2n1CC3C[C@H]1OC[C@H](NCc2cc3c(cn2)OCCC3)CO1` (stereo partly drawn), the half-inhibitory concentration (IC50) in [6] was found to be 268 µM; against Topoisomerase IV, 1.6 µM; in data set [15] it was 187 µM; in [16], 125 µM; on DNA gyrase it was 2.1 µM. The Ratio IC50 in the data set on Staphylococcus aureus [7] was 0.76. The MIC was 2 µg/mL (≈ 4.42 µM) in the data set with Neisseria gonorrhoeae [8]; 1 µg/mL (≈ 2.21 µM) with Neisseria gonorrhoeae [9]; 8 µg/mL (≈ 17.7 µM) in the data set with Neisseria gonorrhoeae [10]; 0.12 µg/mL (≈ 0.265 µM) against Neisseria gonorrhoeae [11]; 2 µg/mL (≈ 4.42 µM) in the data set on Neisseria gonorrhoeae [12]; 8 µg/mL (≈ 17.7 µM) against Staphylococcus aureus [1]. In addition, the MIC against Staphylococcus aureus [2] was 0.5 µg/mL (≈ 1.11 µM); with Staphylococcus aureus [3], 0.25 µg/mL (≈ 0.553 µM); against Neisseria gonorrhoeae [14] it was 0.25 µg/mL (≈ 0.553 µM); in the data set on Staphylococcus aureus [4], 1 µg/mL (≈ 2.21 µM); in the data set on Neisseria gonorrhoeae [17], at most 0.03 µg/mL; against Staphylococcus aureus [5], 1 µg/mL (≈ 2.21 µM). Further, in the data set with Neisseria gonorrhoeae [18], the MIC was 2 µg/mL (≈ 4.42 µM). Also, the half-life in [13] is 18.3 min.
Take `O=c1ccc2ccc(F)c3c2n1CC3C[C@H]1OC[C@H](NCc2cc3c(cn2)OCCC3)CO1` (stereo partly drawn): the half-inhibitory concentration (IC50) worked out at 109 µM in [6]; 2.9 µM against Topoisomerase IV; 85 µM in data set [15]; 53 µM in data set [16]; 0.58 µM against DNA gyrase. Further, the Ratio IC50 in the data set with Staphylococcus aureus [7] worked out at 5. The MIC against Neisseria gonorrhoeae [8] was 0.5 µg/mL (≈ 1.11 µM); in the data set on Neisseria gonorrhoeae [9] it was 0.5 µg/mL (≈ 1.11 µM); against Neisseria gonorrhoeae [10], 2 µg/mL (≈ 4.43 µM); in the data set with Neisseria gonorrhoeae [11] it was at most 0.03 µg/mL; in the data set on Neisseria gonorrhoeae [12] it was 1 µg/mL (≈ 2.21 µM); in the data set with Staphylococcus aureus [1] it was 2 µg/mL (≈ 4.43 µM). The MIC against Staphylococcus aureus [2] is at most 0.25 µg/mL; against Staphylococcus aureus [3], at most 0.25 µg/mL; with Neisseria gonorrhoeae [14] it was at most 0.03 µg/mL; against Staphylococcus aureus [4], 0.5 µg/mL (≈ 1.11 µM); against Neisseria gonorrhoeae [17] it was at most 0.03 µg/mL; with Staphylococcus aureus [5] it was 0.5 µg/mL (≈ 1.11 µM). This compound registered an MIC against Neisseria gonorrhoeae [18] of 0.25 µg/mL (≈ 0.554 µM). In addition, in data set [13], the half-life worked out at 3.64 min.
With `O=c1ccc2ncc(F)c3c2n1CC3C[C@H]1OC[C@H](NCc2ccc3c(c2)OCCO3)CO1` (stereo partly drawn), the half-inhibitory concentration (IC50) in [6] is 34.8 µM; on Topoisomerase IV, 0.54 µM; in [15], 39.2 µM; in data set [16], 100 µM; against DNA gyrase, 0.047 µM. For the same compound, the Ratio IC50 with Staphylococcus aureus [7] is 11. Further, the MIC against Neisseria gonorrhoeae [8] turned out to be 2 µg/mL (≈ 4.41 µM); against Neisseria gonorrhoeae [9] it was 1 µg/mL (≈ 2.21 µM); against Neisseria gonorrhoeae [10], 4 µg/mL (≈ 8.82 µM); against Neisseria gonorrhoeae [11] it was 0.12 µg/mL (≈ 0.265 µM); in the data set with Neisseria gonorrhoeae [12] it was 2 µg/mL (≈ 4.41 µM); in the data set with Staphylococcus aureus [1] it was 2 µg/mL (≈ 4.41 µM). Further, the MIC against Staphylococcus aureus [2] was 0.25 µg/mL (≈ 0.551 µM); against Staphylococcus aureus [3], 0.125 µg/mL (≈ 0.276 µM); with Neisseria gonorrhoeae [14] it was at most 0.03 µg/mL; against Staphylococcus aureus [4], 0.125 µg/mL (≈ 0.276 µM); in the data set on Neisseria gonorrhoeae [17] it was at most 0.03 µg/mL; in the data set on Staphylococcus aureus [5] it was 0.25 µg/mL (≈ 0.551 µM). This compound returned an MIC with Neisseria gonorrhoeae [18] of 0.25 µg/mL (≈ 0.551 µM). In addition, in [13], the half-life was determined as 13.9 min.
In the case of `COc1ccc2ncc(F)c(C[C@H](O)[C@H]3OC[C@H](NCc4ccc5c(n4)NC(=O)CO5)CO3)c2n1`, the minimal inhibitory concentration (MIC) was at most 0.03 µg/mL with Neisseria gonorrhoeae [8]; at most 0.03 µg/mL in the data set on Neisseria gonorrhoeae [9]; 0.25 µg/mL (≈ 0.515 µM) with Neisseria gonorrhoeae [10]; 0.06 µg/mL (≈ 0.124 µM) in the data set with Neisseria gonorrhoeae [11]; at most 0.03 µg/mL with Neisseria gonorrhoeae [12]; at most 0.03 µg/mL against Neisseria gonorrhoeae [14]. For the same compound, the MIC against Neisseria gonorrhoeae [17] and in the data set on Neisseria gonorrhoeae [18] was at most 0.03 µg/mL in each case.
As to `COc1ccc2ncc(F)c(C[C@H](O)[C@H]3OC[C@H](NC(=O)c4ccc5c(n4)NC(=O)CO5)CO3)c2n1`, the half-maximal inhibitory concentration (IC50) in [6] was 0.49 µM; against Topoisomerase IV, 1.1 µM; in [15] it was 3.1 µM; in data set [16], over 100 µM; against DNA gyrase it was 0.19 µM. The Ratio IC50 in the data set with Staphylococcus aureus [7] turned out to be 5.8. For the same compound, the MIC against Neisseria gonorrhoeae [8] was 0.06 µg/mL (≈ 0.12 µM); with Neisseria gonorrhoeae [9], 0.12 µg/mL (≈ 0.24 µM); in the data set on Neisseria gonorrhoeae [10] it was 0.25 µg/mL (≈ 0.501 µM); against Neisseria gonorrhoeae [11], at most 0.015 µg/mL; against Neisseria gonorrhoeae [12] it was at most 0.015 µg/mL; against Staphylococcus aureus [1], 1 µg/mL (≈ 2 µM). For the same compound, the minimal inhibitory concentration (MIC) with Staphylococcus aureus [2] is at most 0.06 µg/mL; with Staphylococcus aureus [3] it was 0.125 µg/mL (≈ 0.25 µM); against Neisseria gonorrhoeae [14], at most 0.015 µg/mL; with Staphylococcus aureus [4] it was at most 0.06 µg/mL; against Neisseria gonorrhoeae [17] it was at most 0.015 µg/mL; in the data set on Staphylococcus aureus [5] it was at most 0.06 µg/mL. This compound came in with an MIC with Neisseria gonorrhoeae [18] of at most 0.015 µg/mL. Further, the half-life in data set [13] came to 5.56 min.

The values above are taken from ChEMBL document CHEMBL5131562, “1,3-Dioxane-Linked Novel Bacterial Topoisomerase Inhibitors: Expanding Structural Diversity and the Antibacterial Spectrum” (ACS Med Chem Lett, 2022).
